Measured values published in ChEMBL document CHEMBL4689842, “EUbOPEN Chemogenomics Library wave 1” (2021).

Test system: HEK-293T
Test: Multiplex assay against HEK293T;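 on Population Tubulin-Different-Phenotype (%): share of the cells with healthy nuclei that show this phenotype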
Assay type: toxicity, cell-based
Details: human
Outline: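 Live cells were stained at seeding with Hoechst33342, BioTracker Green Microtubule Cytoskeleton Dye, MitoTracker Red and Annexin V Alexa Fluor 680, then imaged on a CQ1 microscope at 37°C and 5% CO2 after compound addition. CellPathfinder machine-learning gating split cells into Hoechst high-intensity objects or normal cells. Normal cells were split into healthy, pyknosed or fragmented nuclei, and pyknosed cells into mitotic or apoptotic. Tubulin, mitochondrial-mass and membrane-permeability phenotypes are per cents of healthy-nucleus cells.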

[1] = 12 h, 1 µM, compound concentration 1 uM, replicate 1
[2] = 12 h, 1 µM, compound concentration 1 uM, replicate 2
[3] = 12 h, 10 µM, compound concentration 10 uM, replicate 1
[4] = 12 h, 10 µM, compound concentration 10 uM, replicate 2
[5] = 24 h, 1 µM, compound concentration 1 uM, replicate 1
[6] = 24 h, 1 µM, compound concentration 1 uM, replicate 2
[7] = 24 h, 10 µM, compound concentration 10 uM, replicate 1
[8] = 24 h, 10 µM, compound concentration 10 uM, replicate 2
[9] = 48 h, 1 µM, compound concentration 1 uM, replicate 1
[10] = 48 h, 1 µM, compound concentration 1 uM, replicate 2
[11] = 48 h, 10 µM, compound concentration 10 uM, replicate 1
[12] = 48 h, 10 µM, compound concentration 10 uM, replicate 2

Cc1[nH]c(/C=C2\C(=O)Nc3ccc(S(=O)(=O)N(C)c4cccc(Cl)c4)cc32)c(C)c1C(=O)N1CCN(C)CC1
Population Apoptotic (%) [1]: 60% | Population Fragmented Nuclei (%) [1]: 7% | Population Healthy Nuclei (%) [1]: 47% | Population Hoechst High Intensity Objects (%) [1]: 16% | Population Membrane Permeable-Phenotype (%) [1]: 7% | Population Mitochondria Different-Phenotype (%) [1]: 93% | Population Mitotic Cells (%) [1]: 39% | Population Normal (%) [1]: 83% | Population Pyknosed Nuclei (%) [1]: 44% | Population Tubulin-Different-Phenotype (%) [1]: 91% | Total Cell Count [1]: 198 | Population Apoptotic (%) [2]: 23% | Population Fragmented Nuclei (%) [2]: 6% | Population Healthy Nuclei (%) [2]: 46% | Population Hoechst High Intensity Objects (%) [2]: 4% | Population Membrane Permeable-Phenotype (%) [2]: 18% | Population Mitochondria Different-Phenotype (%) [2]: 52% | Population Mitotic Cells (%) [2]: 76% | Population Normal (%) [2]: 95% | Population Pyknosed Nuclei (%) [2]: 47% | Population Tubulin-Different-Phenotype (%) [2]: 71% | Total Cell Count [2]: 243 | Population Apoptotic (%) [3]: 67% | Population Fragmented Nuclei (%) [3]: 12% | Population Healthy Nuclei (%) [3]: 29% | Population Hoechst High Intensity Objects (%) [3]: 15% | Population Membrane Permeable-Phenotype (%) [3]: 5% | Population Mitochondria Different-Phenotype (%) [3]: 90% | Population Mitotic Cells (%) [3]: 32% | Population Normal (%) [3]: 84% | Population Pyknosed Nuclei (%) [3]: 57% | Population Tubulin-Different-Phenotype (%) [3]: 98% | Total Cell Count [3]: 214 | Population Apoptotic (%) [4]: 50% | Population Fragmented Nuclei (%) [4]: 4% | Population Healthy Nuclei (%) [4]: 40% | Population Hoechst High Intensity Objects (%) [4]: 5% | Population Membrane Permeable-Phenotype (%) [4]: 19% | Population Mitochondria Different-Phenotype (%) [4]: 57% | Population Mitotic Cells (%) [4]: 50% | Population Normal (%) [4]: 94% | Population Pyknosed Nuclei (%) [4]: 55% | Population Tubulin-Different-Phenotype (%) [4]: 93% | Total Cell Count [4]: 157 | Population Apoptotic (%) [5]: 55% | Population Fragmented Nuclei (%) [5]: 11% | Population Healthy Nuclei (%) [5]: 48% | Population Hoechst High Intensity Objects (%) [5]: 18% | Population Membrane Permeable-Phenotype (%) [5]: 3% | Population Mitochondria Different-Phenotype (%) [5]: 85% | Population Mitotic Cells (%) [5]: 44% | Population Normal (%) [5]: 81% | Population Pyknosed Nuclei (%) [5]: 40% | Population Tubulin-Different-Phenotype (%) [5]: 86% | Total Cell Count [5]: 212 | Population Apoptotic (%) [6]: 24% | Population Fragmented Nuclei (%) [6]: 4% | Population Healthy Nuclei (%) [6]: 56% | Population Hoechst High Intensity Objects (%) [6]: 3% | Population Membrane Permeable-Phenotype (%) [6]: 7% | Population Mitochondria Different-Phenotype (%) [6]: 57% | Population Mitotic Cells (%) [6]: 75% | Population Normal (%) [6]: 96% | Population Pyknosed Nuclei (%) [6]: 38% | Population Tubulin-Different-Phenotype (%) [6]: 71% | Total Cell Count [6]: 295 | Population Apoptotic (%) [7]: 88% | Population Fragmented Nuclei (%) [7]: 15% | Population Healthy Nuclei (%) [7]: 27% | Population Hoechst High Intensity Objects (%) [7]: 12% | Population Membrane Permeable-Phenotype (%) [7]: 5% | Population Mitochondria Different-Phenotype (%) [7]: 100% | Population Mitotic Cells (%) [7]: 11% | Population Normal (%) [7]: 87% | Population Pyknosed Nuclei (%) [7]: 56% | Population Tubulin-Different-Phenotype (%) [7]: 98% | Total Cell Count [7]: 230 | Population Apoptotic (%) [8]: 83% | Population Fragmented Nuclei (%) [8]: 7% | Population Healthy Nuclei (%) [8]: 35% | Population Hoechst High Intensity Objects (%) [8]: 4% | Population Membrane Permeable-Phenotype (%) [8]: 10% | Population Mitochondria Different-Phenotype (%) [8]: 81% | Population Mitotic Cells (%) [8]: 16% | Population Normal (%) [8]: 95% | Population Pyknosed Nuclei (%) [8]: 57% | Population Tubulin-Different-Phenotype (%) [8]: 96% | Total Cell Count [8]: 162 | Population Apoptotic (%) [9]: 55% | Population Fragmented Nuclei (%) [9]: 14% | Population Healthy Nuclei (%) [9]: 56% | Population Hoechst High Intensity Objects (%) [9]: 19% | Population Membrane Permeable-Phenotype (%) [9]: 2% | Population Mitochondria Different-Phenotype (%) [9]: 66% | Population Mitotic Cells (%) [9]: 44% | Population Normal (%) [9]: 80% | Population Pyknosed Nuclei (%) [9]: 29% | Population Tubulin-Different-Phenotype (%) [9]: 74% | Total Cell Count [9]: 246 | Population Apoptotic (%) [10]: 31% | Population Fragmented Nuclei (%) [10]: 4% | Population Healthy Nuclei (%) [10]: 75% | Population Hoechst High Intensity Objects (%) [10]: 1% | Population Membrane Permeable-Phenotype (%) [10]: 8% | Population Mitochondria Different-Phenotype (%) [10]: 20% | Population Mitotic Cells (%) [10]: 68% | Population Normal (%) [10]: 98% | Population Pyknosed Nuclei (%) [10]: 19% | Population Tubulin-Different-Phenotype (%) [10]: 54% | Total Cell Count [10]: 469 | Population Apoptotic (%) [11]: 92% | Population Fragmented Nuclei (%) [11]: 17% | Population Healthy Nuclei (%) [11]: 30% | Population Hoechst High Intensity Objects (%) [11]: 15% | Population Membrane Permeable-Phenotype (%) [11]: 5% | Population Mitochondria Different-Phenotype (%) [11]: 100% | Population Mitotic Cells (%) [11]: 7% | Population Normal (%) [11]: 84% | Population Pyknosed Nuclei (%) [11]: 52% | Population Tubulin-Different-Phenotype (%) [11]: 96% | Total Cell Count [11]: 223 | Population Fragmented Nuclei (%) [12]: 4% | Population Healthy Nuclei (%) [12]: 54% | Population Hoechst High Intensity Objects (%) [12]: 3% | Population Membrane Permeable-Phenotype (%) [12]: 9% | Population Mitochondria Different-Phenotype (%) [12]: 68% | Population Normal (%) [12]: 96% | Population Pyknosed Nuclei (%) [12]: 41% | Total Cell Count [12]: 178
